From PubChem
A selection: hits, their analogues and other compounds. The true share with any hit is near 4.8%.
UCH37 DUB inh: human UCH37 deubiquitinating enzyme inhibition. Q9Y5K5. purified proteasome/UCH37, Ub-AMC cleavage fluorescence. inhibition, % (test concentration not listed). 330,000 compounds, 0.33% hits. AID 588478;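 active = mean inhibition over replicate wells above about 20%, limit read from the data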;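 also: 0% = compound-free wells with enzyme and 100% = wells lacking proteasome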
Target sequence (Q9Y5K5 whole entry, looked up): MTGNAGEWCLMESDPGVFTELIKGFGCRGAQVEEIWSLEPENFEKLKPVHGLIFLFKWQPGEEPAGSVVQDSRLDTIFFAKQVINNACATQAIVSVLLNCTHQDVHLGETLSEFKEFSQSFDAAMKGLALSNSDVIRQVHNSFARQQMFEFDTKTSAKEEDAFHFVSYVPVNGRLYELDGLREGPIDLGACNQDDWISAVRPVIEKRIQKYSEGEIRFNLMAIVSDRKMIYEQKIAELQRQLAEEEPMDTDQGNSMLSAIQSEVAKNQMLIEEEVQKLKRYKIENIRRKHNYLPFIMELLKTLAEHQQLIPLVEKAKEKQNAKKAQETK
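Material: Human UCH37 enzyme supplied as purified proteasome complex | Schedule: 30 min compound-proteasome preincubation then 25 min substrate reaction, room temperature | Detection: AMC fluorescence from Ub-AMC cleavage, excitation 355 nm, emission 460 nm | Benchmarks: Wells without proteasome as full block, compound-free enzyme plus substrate as uninhibited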
NALP3 yeast inh: blocks the NALP3 inflammasome reconstituted in yeast | inhibition, % at 10 µM | 330,000 compounds, 0.39% hits | AID 2825 | Yeast reconstituted NLRP3/ASC/caspase-1, beta-gal luminescence, 24 h;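 active = inhibition of 50% or more; inactive = inhibition below 50%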;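 also: plate controls were induced DMSO wells for no effect and uninduced yeast grown without galactose for full effect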
NALP1 yeast inh: NALP1 inhibition; 280,000 compounds, 0.61% hits; inhibition, % at 10 µM; S. cerevisiae NALP1/ASC/caspase-1 growth, X-gal OD620, 72 h; in the data active = inhibition mostly above about 24%, no sharp cut-off; inactive = mostly below about 32%
ALR H2O2 inh: inhibitors of human sulfhydryl oxidase ALR. P55789. purified ALR, DTT oxidation, H2O2 HRP-luminol luminescence. inhibition, % (test concentration not listed). 290,000 compounds, 3.8% hits;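 active = mean replicate inhibition above about 79%, with every replicate also reaching it, limit read from the data; inconclusive = only one of the two criteria met; inactive = mean below limit and not every replicate reaching it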
Target sequence (P55789 whole entry, looked up): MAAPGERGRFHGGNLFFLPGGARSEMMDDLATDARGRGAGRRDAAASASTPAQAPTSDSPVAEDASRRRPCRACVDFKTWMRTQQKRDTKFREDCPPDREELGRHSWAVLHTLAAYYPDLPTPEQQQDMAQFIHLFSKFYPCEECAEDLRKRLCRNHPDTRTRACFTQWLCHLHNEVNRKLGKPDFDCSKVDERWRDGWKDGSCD
ATG4B inh: ATG4B (human) cysteine protease inhibition; inhibition, % at 8.33 µM; ATG4B cleavage of LC3-PLA2, NBD-HPC fluorescence, 1 h; Q9Y4P1; 340,000 compounds, 0.51% hits; in the data active = inhibition above about 40%
Calb FLC: C. albicans growth modulation with fluconazole; C. albicans CaCi-2 + fluconazole, Alamar Blue growth, 48 h; growth inhibition, % (test concentration not listed); 300,000 compounds, 0.57% hits; AID 1979;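 active = growth inhibition above about 58% in most replicates, limit read from the data, passing the limit was not always enough; inconclusive = exactly half the replicates above a set limit; inactive = most replicates below a set limit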;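 also: all wells also contain fluconazole at 8 µg/ml as a sub-toxic cotreatment; 0% = median of DMSO wells and 100% = median of geldanamycin control wells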
* = called active by the depositor.

`CCc1noc(C)c1C(=O)Nc1nc2ccc(S(C)(=O)=O)cc2s1` gave UCH37 DUB inh 5.7, NALP3 yeast inh 18.1, ALR H2O2 inh -5.6, ATG4B inh -2.3 and Calb FLC 10.7.
CC(=NNC(=O)c1cccs1)c1ccc2c(c1)OCO2 was read as UCH37 DUB inh -12.7.
For COc1cccc(C=c2sc3nc(-c4cccs4)nn3c2=O)c1OC the results were UCH37 DUB inh -2.0.
`CC(C(=O)NC1C=CS(=O)(=O)C1)N1C(=O)/C(=C\c2ccccc2)SC1=S` (centres undefined) gave UCH37 DUB inh 5.6, NALP3 yeast inh -1.8, NALP1 yeast inh 7.3, ALR H2O2 inh 99.2*, ATG4B inh -3.0 and Calb FLC -3.3.
For Oc1ccc(CCNc2c3ccccc3nc3ccccc23)cc1O the results were NALP3 yeast inh 26.4, NALP1 yeast inh 16.6, ALR H2O2 inh 98.7*, ATG4B inh -3.1 and Calb FLC 57.1.
Screening Cn1cccc1C(=O)OCc1csc(-c2ccccc2)n1 returned UCH37 DUB inh 0.0, NALP3 yeast inh 15.4, NALP1 yeast inh 5.3, ALR H2O2 inh 95.8*, ATG4B inh -2.7 and Calb FLC -30.5.
`CC(=NNc1nncc2ccccc12)c1ccc(Cl)c([N+](=O)[O-])c1` gave UCH37 DUB inh 4.7.
For COc1ccc2c(c1)C(C)=CC(C)(C)N2S(=O)(=O)c1ccc(C)cc1 the results were UCH37 DUB inh 23.2*, NALP3 yeast inh 27.2, NALP1 yeast inh 0.7, ALR H2O2 inh -28.9, ATG4B inh 3.7 and Calb FLC 15.5.
Screening CN1/C(=C/C=N/n2cnnc2)C(C)(C)c2ccccc21 returned NALP3 yeast inh 6.3, NALP1 yeast inh 18.0, ALR H2O2 inh 94.2*, ATG4B inh 0.4 and Calb FLC -8.8.
For CCC(C)N=C1SCC(C)(C=NO)S1 (centres undefined) the results were UCH37 DUB inh 2.1.
For CCn1c(C)nc2cc(C(=O)N/N=C/c3ccc(O)cc3)ccc21 the results were NALP3 yeast inh 6.3, NALP1 yeast inh 28.4, ALR H2O2 inh 99.1*, ATG4B inh -13.2 and Calb FLC -3.1.
Screening COc1ccc(C(=O)NC(=S)NNC(=O)Cc2cccs2)cc1 returned UCH37 DUB inh 2.1, NALP3 yeast inh 7.7, NALP1 yeast inh 8.8, ALR H2O2 inh 98.9*, ATG4B inh -3.7 and Calb FLC 9.8.
`Cc1ccc2c(c1)c1c(n2CC(O)Cn2ccnc2C)C(=O)CCC1` (centres undefined) gave UCH37 DUB inh -16.9, NALP3 yeast inh 5.6, NALP1 yeast inh -52.3, ALR H2O2 inh -1.6, ATG4B inh -21.5 and Calb FLC 0.2.
Screening CCn1c(N)c(C(=O)Nc2ccccc2C(=O)OC)sc1=S returned UCH37 DUB inh 4.6, NALP3 yeast inh 26.0, NALP1 yeast inh 3.2, ALR H2O2 inh 8.8, ATG4B inh 20.7 and Calb FLC -12.9.
Screening CCOC(=O)/C=C/c1nc(C(=O)OCC)c(C)c(=O)[nH]1 returned NALP3 yeast inh 16.2, NALP1 yeast inh 0.9, ALR H2O2 inh 96.9*, ATG4B inh 4.6 and Calb FLC -3.7.
For CC(CC(=O)O)CC(=O)Nc1cc([N+](=O)[O-])ccc1O (centres undefined) the results were UCH37 DUB inh 11.9, NALP3 yeast inh 19.4, NALP1 yeast inh -2.8, ALR H2O2 inh -6.1, ATG4B inh -0.6 and Calb FLC -11.2.
`CC(=O)c1ccc(N2CCN(C(=O)C3CCC3)CC2)cc1` gave UCH37 DUB inh 4.4, NALP3 yeast inh 3.6, NALP1 yeast inh 0.3, ATG4B inh -6.2 and Calb FLC -2.3.
Screening CN(C)c1ccc(/C=N/NC(=O)CCCCCNC(=O)c2ccccc2)cc1 returned NALP3 yeast inh -17.4, NALP1 yeast inh 4.5, ATG4B inh -3.8 and Calb FLC 0.8.
Screening CCn1c(CSc2nc3ccccc3s2)nnc1SCC(=O)c1ccc(O)c(O)c1 returned UCH37 DUB inh 5.6, NALP3 yeast inh 14.1, NALP1 yeast inh -3.0, ALR H2O2 inh 98.0*, ATG4B inh 3.3 and Calb FLC 104.7*.
Screening CCN(CC)c1ccc(NC(=O)c2ccc3c(c2)OCO3)cc1 returned UCH37 DUB inh 6.4, NALP3 yeast inh 20.4, NALP1 yeast inh 10.7, ALR H2O2 inh 99.1*, ATG4B inh -2.6 and Calb FLC -6.7.
For COc1ccc(CNC(=O)CC(C)=NNC(=O)Cc2ccc(OC)cc2)cc1 the results were UCH37 DUB inh 2.1.
For COc1ccc(NC(=O)CC2C(=O)N(c3ccc(Cl)cc3)C(=S)N2CCc2ccncc2)cc1 (centres undefined) the results were UCH37 DUB inh 4.9, NALP3 yeast inh 2.8, NALP1 yeast inh -5.0, ALR H2O2 inh -6.0, ATG4B inh -10.7 and Calb FLC -3.7.
Screening Cn1c(=O)c2c(ncn2CC(=O)Nc2nc3ccc(F)cc3s2)n(C)c1=O returned UCH37 DUB inh 1.6, NALP3 yeast inh 14.9, NALP1 yeast inh 11.9, ALR H2O2 inh 98.8*, ATG4B inh -9.8 and Calb FLC 4.6.
`O=C(CSc1nc(=O)n(CCCN2CCOCC2)c2c1CCC2)Nc1cccc(F)c1` gave UCH37 DUB inh 4.2, NALP3 yeast inh -2.3, ALR H2O2 inh 97.2*, ATG4B inh -1.2 and Calb FLC 3.7.
For Cn1c(O)c(N=Nc2ccccc2)c2ccccc21 the results were UCH37 DUB inh 2.2, NALP3 yeast inh 35.8, NALP1 yeast inh 22.4, ALR H2O2 inh 0.1, ATG4B inh 1.5 and Calb FLC 3.4.
Screening N/C(Cc1ccccc1)=N\OC(=O)c1cccc2ccccc12 returned UCH37 DUB inh 1.8, NALP3 yeast inh -4.8, NALP1 yeast inh 78.0, ALR H2O2 inh -4.1, ATG4B inh 4.9 and Calb FLC 103.9*.
COc1cc(S(=O)(=O)N2CCN(Cc3cccs3)CC2)ccc1NC(C)=O was read as UCH37 DUB inh 5.0, NALP3 yeast inh 5.8, ALR H2O2 inh -1.9 and ATG4B inh -12.0.
COc1cc(C=Nn2nnnc2N)ccc1O was read as UCH37 DUB inh -10.0.
For COc1ccc(-c2oc3c(CC=C(C)C)c(O[C@@H]4O[C@H](CO)[C@@H](O)[C@H](O)[C@H]4O)cc(O)c3c(=O)c2O[C@@H]2O[C@@H](C)[C@H](O)[C@@H](O)[C@H]2O)cc1 the results were UCH37 DUB inh 3.1, NALP3 yeast inh 12.8, NALP1 yeast inh 15.6, ALR H2O2 inh 17.2 and Calb FLC 4.3.
For COc1cccc(C=NNC(=O)C(c2ccncc2)N2CCOCC2)c1 (centres undefined) the results were UCH37 DUB inh 0.9.
Cc1ccn2c(C=NOCc3ccc(F)cc3)c(-c3ccc(Cl)cc3)nc2c1 was read as UCH37 DUB inh -157.5.
`COc1cc(NC(=O)c2cccs2)cc(OC)c1` gave UCH37 DUB inh -1.3, NALP3 yeast inh 49.3, NALP1 yeast inh 65.2*, ALR H2O2 inh -13.9, ATG4B inh 1.6 and Calb FLC -3.3.
Cc1ccsc1C(=O)NNC(=O)CCN1CCN(c2ccccc2)CC1 was read as UCH37 DUB inh 2.4, NALP3 yeast inh 7.4, ALR H2O2 inh 93.6*, ATG4B inh 0.2 and Calb FLC -1.5.
